From ChEMBL document CHEMBL1681789, “New bichalcone analogs as NF-κB inhibitors and as cytotoxic agents inducing Fas/CD95-dependent apoptosis” (Bioorg Med Chem, 2011) come the findings set out here.

The nature of experiment [1]: Inhibition of Nitric oxide synthase activity in mouse BV2 cells assessed as LPS-induced NO production after 24 hrs by Griess reaction. The format is cell-based. The following applies: BV-2, 24 h. A digest of the protocol:
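Murine BV2 microglia were cultured in DMEM with 5% FBS and given 1–50 µM drug with 0.5 µg/mL LPS. Nitrite accumulated in the medium over 24 h was measured by Griess reagent. IC50 values are means ± SEM from 3–6 experiments on different days using different passages.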

Experiment [2] concerns A549. Briefly: Cytotoxicity against human A549 cells after 3 days. The following applies: A549, 72 h. The format is functional. The procedure, abridged: (§1)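 Seeded at 1500–7500 cells/well; compounds added from DMSO-diluted stock. After 3 days, attached cells were fixed with cold 50% TCA, stained with 0.4% sulforhodamine B and read at 562 nm. EC50 is the concentration reducing growth by 50%, averaged over at least three independent determinations. Cells were grown in RPMI-1640 with […], 0.25% bicarbonate and 10% FBS.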

The test system of experiment [3] is BV-2. The experiment in a line: Inhibition of NADPH oxidase mediated-ROS production in mouse BV2 cells. The format is cell-based. A digest of the protocol: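 Compounds were incubated with 50 µg microglial cell homogenate for 20 min at 37 °C in the dark. Superoxide production was started with 200 µM NADPH, and chemiluminescence was followed for 30 min; the AUC represents ROS production. DPI served as positive control.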

The test system of experiment [4] is HCT-8. The experiment in a line: Cytotoxicity against human HCT8 cells after 3 days. The following applies: HCT-8, 72 h. The format is functional. The procedure, abridged: as §1
In experiment [5] the test system is KB. Briefly: Cytotoxicity against human KB cells after 3 days. The format is functional. The following applies: 72 h. The procedure, abridged: as §1
For experiment [6], the system named is DU-145. The experiment in a line: Cytotoxicity against human DU145 cells after 3 days. The format is functional. The following applies: DU-145, 72 h. A digest of the protocol:
as §1

Experiment [7] relates to HCT-8. The experiment in a line: Cytotoxicity against human HCT8 cells at 20 ug/ml after 3 days. The format is functional, cell-based.
Experiment [8] deals with DU-145. Briefly: Cytotoxicity against human DU145 cells at 20 ug/ml after 3 days. The format is functional, cell-based.
Experiment [9] has as its system A549. The experiment in a line: Cytotoxicity against human A549 cells at 20 ug/ml after 3 days. The format is functional, cell-based.
Experiment [10] relates to KB. Briefly: Cytotoxicity against human KB cells at 20 ug/ml after 3 days. The format is functional, cell-based.

Structures are written as SMILES. pIC50: −log10 of the molar value. Active and inactive are the calls of the source. The calls are words filed in the database; no cut-off is given here. A value given as a limit tells only on which side of the number the result lay.

`O=C(/C=C/c1cccs1)c1ccc(N2CCN(Cc3cc(C(=O)/C=C/c4cccs4)ccc3O)CC2)cc1`: in experiment [1], the negative-log IC50 (pIC50) was 5.72. Also, the GI50 in experiment [2] is more than 37 µM; in experiment [4] it was more than 37 µM; in experiment [5], more than 37 µM; in [6], 29.2 µM. The inhibition entry in experiment [3] was “inactive”.
For the compound `Cc1ccsc1/C=C/C(=O)c1ccc(N2CCN(Cc3cc(C(=O)/C=C/c4sccc4C)ccc3O)CC2)cc1`, the result in experiment [7], in experiment [8], in experiment [9] and in experiment [10] was inactive. Moreover, the negative logarithm of the IC50 (pIC50) in experiment [1] was 5.12. For the same compound, the inhibition result in [3] is “inactive”.
For `COc1cc(C(=O)/C=C/c2ccccn2)cc(CN2CCN(c3ccc(C(=O)/C=C/c4ccccn4)cc3)CC2)c1O`, the pIC50 in [1] was 5.80. Also, the 50% growth inhibitory concentration (GI50) is 1 µM in experiment [2], 0.7 µM in experiment [4], 3.98 µM in experiment [5] and 1.3 µM in [6]. The inhibition result in experiment [3] was “inactive”.
Consider `CC(=O)c1ccc(N2CCN(Cc3cc(C(=O)/C=C/c4cccn4C)ccc3O)CC2)cc1`, for which the negative logarithm of the IC50 (pIC50) in experiment [1] is 5.72. In addition, the concentration for 50% growth inhibition (GI50) is 31.2 µM in [2], more than 45.1 µM in experiment [4], 39.1 µM in [5] and more than 45.1 µM in [6]. Besides, the inhibition entry in experiment [3] is “inactive”.
With `Cc1ccc(/C=C/C(=O)c2ccc(N3CCN(Cc4cc(C(=O)/C=C/c5ccc(C)o5)ccc4O)CC3)cc2)o1`, the result in [7], in [8], in [9] and in experiment [10] was inactive. In addition, the pIC50 in experiment [1] is 5.62. For the same compound, the inhibition entry in experiment [3] is “inactive”.
For `O=C(/C=C/c1ccccc1)c1ccc(N2CCN(Cc3cc(C(=O)/C=C/c4ccccc4)ccc3O)CC2)cc1`, the outcome in experiment [7], in experiment [8], in experiment [9] and in experiment [10] was inactive. For the same compound, the pIC50 in experiment [1] was 5.55. In experiment [3], the inhibition entry was “inactive”.
Take `Cn1cccc1/C=C/C(=O)c1ccc(N2CCN(Cc3cc(C(=O)/C=C/c4cccn4C)ccc3O)CC2)cc1`: the result in experiment [7], in experiment [8], in experiment [9] and in experiment [10] was inactive. Besides, in experiment [1], the pIC50 was 5.92. The inhibition result in experiment [3] was “inactive”.
Consider `COc1cc(C(=O)/C=C/c2ccccc2)cc(CN2CCN(c3ccc(C(=O)/C=C/c4ccccc4)cc3)CC2)c1O`, for which the pIC50 in [1] is 5.68. For the same compound, the concentration for 50% growth inhibition (GI50) in experiment [2] was more than 35.8 µM; in experiment [4] it was 25.8 µM; in experiment [5], more than 35.8 µM; in experiment [6], more than 35.8 µM. The inhibition result in experiment [3] was “inactive”.
On to `O=C(/C=C/c1ccccc1Cl)c1ccc(N2CCN(Cc3cc(C(=O)/C=C/c4ccccc4Cl)ccc3O)CC2)cc1`, for which the result in experiment [7], in experiment [8], in [9] and in experiment [10] was inactive. Further, the negative logarithm of the IC50 (pIC50) in experiment [1] was 4.52. Besides, in experiment [3], the inhibition result is “inactive”.
Turning to `O=C(/C=C/c1ccc(Cl)cc1Cl)c1ccc(N2CCN(Cc3cc(C(=O)/C=C/c4ccc(Cl)cc4Cl)ccc3O)CC2)cc1`, the outcome in experiment [7], in [8], in experiment [9] and in experiment [10] was inactive. The negative-log IC50 (pIC50) in experiment [1] was 4.59. For the same compound, the inhibition result in experiment [3] is “inactive”.
For `COc1cc(C(=O)/C=C/c2sccc2C)cc(CN2CCN(c3ccc(C(=O)/C=C/c4sccc4C)cc3)CC2)c1O`, the outcome in experiment [7], in experiment [8], in experiment [9] and in [10] was inactive. Moreover, the pIC50 in experiment [1] is 5.51. In addition, the inhibition result in experiment [3] was “inactive”.
In the case of `CC(=O)c1ccc(N2CCN(Cc3cc(C(C)=O)ccc3O)CC2)cc1`, the result in experiment [7], in experiment [8], in experiment [9] and in experiment [10] was inactive. Also, in experiment [1], the negative-log IC50 (pIC50) was 5.18. Moreover, the inhibition result in experiment [3] was “inactive”.
For `O=C(/C=C/c1ccc2c(c1)OCO2)c1ccc(N2CCN(Cc3cc(C(=O)/C=C/c4ccc5c(c4)OCO5)ccc3O)CC2)cc1`, the result in [7], in [8], in experiment [9] and in [10] was inactive. Also, the pIC50 in experiment [1] was 5.68. Further, in experiment [3], the inhibition entry is “inactive”.
As for `COC(=O)[C@@H](N)CCCNC(=N)N[N+](=O)[O-]` [L-NAME], the pIC50 in [1] is 4.72.
For `CC(=O)O[C@H]1C(=O)[C@@]2(C)[C@H]([C@H](OC(=O)c3ccccc3)[C@]3(O)C[C@H](OC(=O)[C@H](O)[C@@H](NC(=O)c4ccccc4)c4ccccc4)C(C)=C1C3(C)C)[C@]1(OC(C)=O)CO[C@@H]1C[C@@H]2O` [PACLITAXEL], the GI50 in experiment [2] was 0.0076 µM; in experiment [4], more than 0.1 µM; in experiment [5], 0.00516 µM; in experiment [6], 0.00523 µM.
With `COc1cc(C(C)=O)cc(CN2CCN(c3ccc(C(C)=O)cc3)CC2)c1O`, the result in [7], in experiment [8], in experiment [9] and in experiment [10] was inactive. Also, in experiment [1], the pIC50 was 4.80. Besides, the inhibition entry in [3] was “inactive”.
In the case of `O=C(/C=C/c1ccco1)c1ccc(N2CCN(Cc3cc(C(=O)/C=C/c4ccco4)ccc3O)CC2)cc1`, the result in experiment [7], in [8], in experiment [9] and in experiment [10] was inactive. Besides, the negative logarithm of the IC50 (pIC50) in experiment [1] was 5.77. Besides, the inhibition result in [3] was “inactive”.
On to `COc1cc(C(=O)/C=C/c2cccs2)cc(CN2CCN(c3ccc(C(=O)/C=C/c4cccs4)cc3)CC2)c1O`, for which the result in experiment [7], in [8], in experiment [9] and in [10] was inactive. The pIC50 in experiment [1] is 5.57. The inhibition entry in experiment [3] is “inactive”.
On to `COc1ccc(/C=C/C(=O)c2ccc(N3CCN(Cc4cc(C(=O)/C=C/c5ccc(OC)cc5)cc(OC)c4O)CC3)cc2)cc1`, for which the outcome in experiment [7], in experiment [8], in [9] and in [10] was inactive. Also, in experiment [1], the pIC50 was 5.46. Further, the inhibition entry in experiment [3] was “inactive”.
`COc1cc(C(=O)/C=C/c2ccccc2Cl)cc(CN2CCN(c3ccc(C(=O)/C=C/c4ccccc4Cl)cc3)CC2)c1O`: the result in experiment [7], in experiment [8], in experiment [9] and in [10] was inactive. The pIC50 in experiment [1] was 4.96. In addition, the inhibition entry in experiment [3] was “inactive”.

The pIC50 is the IC50 on a negative log10 scale, so that one unit is a factor of ten. Usually GI50 stands for the concentration at which growth is held to half of that of the control. Low readings indicate more potent growth inhibition, high ones less potent growth inhibition.
